In the library only some 2.5% were active in any assay of this set; here they are far more common.
AF4-AF9 inh = MLL-AF4/AF9 protein interaction inhibition; 0.47% of 350,000 active; inhibition, % at 10 µM; AlphaScreen, biotin-AF4 peptide binding to FLAG-AF9; P42568; AID 651704;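 active means every replicate reaching a set inhibition limit, whatever the replicate mean, cut at about 25% in these data; inconclusive means mean inhibition reaches that limit but some replicates miss it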;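 further: 0% = plate neutral control median and 100% = total signal loss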
Target sequence (P42568 whole entry, looked up): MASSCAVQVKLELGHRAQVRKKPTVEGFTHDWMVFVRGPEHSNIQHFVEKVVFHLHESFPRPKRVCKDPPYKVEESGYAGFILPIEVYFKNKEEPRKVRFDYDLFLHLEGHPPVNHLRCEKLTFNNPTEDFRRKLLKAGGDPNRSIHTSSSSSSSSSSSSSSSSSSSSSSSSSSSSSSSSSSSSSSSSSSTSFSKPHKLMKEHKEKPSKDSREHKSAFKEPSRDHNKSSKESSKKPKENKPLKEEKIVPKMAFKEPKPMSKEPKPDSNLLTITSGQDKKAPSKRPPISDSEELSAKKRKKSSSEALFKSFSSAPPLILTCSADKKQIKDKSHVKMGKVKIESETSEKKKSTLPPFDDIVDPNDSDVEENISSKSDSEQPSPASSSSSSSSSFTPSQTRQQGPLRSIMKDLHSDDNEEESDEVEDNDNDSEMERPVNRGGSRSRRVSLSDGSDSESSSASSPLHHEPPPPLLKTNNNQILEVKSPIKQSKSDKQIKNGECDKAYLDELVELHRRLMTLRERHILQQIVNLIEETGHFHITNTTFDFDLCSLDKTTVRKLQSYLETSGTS
EWS-Fli inh = EWS/Fli transcriptional activity inhibition. AID 651661. inhibition, % at 12.6 µM. 0.67% of 350,000 active. A673 NR0B1-luciferase reporter, viability-normalised;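 active means mean inhibition of at least 50% after viability correction, with every replicate also passing that limit; inconclusive means mean reaches 50% but only one of two replicates passes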;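 further: firefly luciferase signal divided by Alamar Blue viability fluorescence both relative to DMSO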
PAX8 inh HTS = lowers PAX8-driven luciferase in RMG-I cells; AID 652154; 1.2% of 360,000 active; RMG-I TPO-luciferase reporter, SteadyGlo, 24 h; inhibition, % at 12.6 µM;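 active means mean replicate inhibition at least 60% with every replicate also reaching 60%; inconclusive means only one of the two criteria is met; inactive means mean below 60% and not all replicates reaching 60%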;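 further: luciferase light reporting Pax8 driven TPO promoter activity; plate controls were median of neutral control wells for no effect and mitoxantrone controls for full effect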
FN deposition inh = fibronectin deposition inhibition. inhibition, % at 12.6 µM. 0.086% of 350,000 active. AH1F fibroblasts, Alexa488-fibronectin deposition fluorescence, overnight;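 active means mean inhibition across replicates of 30% or more, regardless of how many single replicates reach that level; inconclusive means mean under 30% yet at least half of replicates reach 30%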;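 further: positive control wells lacked labelled fibronectin entirely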
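Test system: AH1F fibroblast monolayer depositing Alexa488-labelled fibronectin into matrix. Input: 10000 cells per well. Technique: fluorescence, ex 485 nm, em 525 nm. Buffer or medium: DMEM plus 2% serum, read in PBS. Timing: 1 h cell adhesion before compound, then overnight fibronectin incubation. Compound: single dose, pinned. Read-out basis: inhibition from reduced deposited-fibronectin fluorescence.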
N-glyco inh = N-linked glycosylation inhibition; D54 ERlucT glycosylation luciferase reporter, 24 h; percent of 100 nM tunicamycin response; reporter increase, % at 12.5 µM; 0.23% of 360,000 active; AID 588692;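 active means mean luciferase reporter signal, scaled so untreated is 0 and the glycosylation-blocking control 100, at or above a set limit in every replicate; inconclusive means mean reaches the limit but not every replicate does; inactive means mean below the limit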;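 further: luciferase carries N-glycosylation sites so blocking glycosylation raises the light; 0% = median of neutral control wells and 100% = median of 100 nM tunicamycin wells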
Env fusion inh = HIV envelope-mediated fusion inhibition; HeLa-JRFL Env/CEM21 cell fusion, luciferase; inhibition, % at 12.3 µM; 1.1% of 360,000 active; AID 651610;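 active means mean replicate inhibition score of at least 50 and every replicate individually at or above 50; inconclusive means only one of the two criteria met; inactive means mean below 50 and not all replicates reaching 50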;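 further: 0% = plate neutral controls and 100% = maraviroc near 300 nM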
* = called active by the depositor; ! = repeats disagree; [ ] = remark or other dose.

Screening C[C@@H]1CCCCO[C@H](CN(C)C(=O)Nc2ccc(C(F)(F)F)cc2)[C@H](C)CN([C@@H](C)CO)C(=O)c2cc(NC(=O)NC3CCCCC3)ccc2O1 returned AF4-AF9 inh -3, EWS-Fli inh 0, PAX8 inh HTS -17, FN deposition inh 7 and Env fusion inh 6[16.7 µM].
Screening COc1ccc2c3c(n(C)c2c1)[C@H](CO)N(C(=O)CC1CC1)CC31CN(C(=O)C2CCC2)C1 returned AF4-AF9 inh 2, EWS-Fli inh -3 and PAX8 inh HTS 5.
`O=c1oc(-c2ccccc2)cc(Cl)c1Cl` gave AF4-AF9 inh 0, EWS-Fli inh 59*, PAX8 inh HTS 4, FN deposition inh 0, N-glyco inh -8 and Env fusion inh -137.
CC(C)C[C@H](NC(=O)c1nc[nH]c1C(=O)N[C@@H](CC(C)C)C(=O)OCc1ccccc1)C(=O)OCc1ccccc1 was read as AF4-AF9 inh -3, EWS-Fli inh 5, PAX8 inh HTS 58, FN deposition inh -2, N-glyco inh -1 and Env fusion inh 71*.
`Cc1noc(C)c1NC(=O)Nc1ccc2c(c1)C(=O)N(C)[C@@H]1CC[C@@H](CC(=O)NCc3ccc(Cl)cc3)O[C@@H]1CO2` gave AF4-AF9 inh -1, EWS-Fli inh -6, PAX8 inh HTS -5, FN deposition inh 6 and Env fusion inh -69[16.7 µM].
Screening CCc1ccc(CNC(=O)C2CCN(S(=O)(=O)N3CCCCC3)CC2)cc1 returned AF4-AF9 inh -1, EWS-Fli inh -8, PAX8 inh HTS 81*, FN deposition inh 4, N-glyco inh -2 and Env fusion inh 43.
Screening CCOc1ccc(N2C(=O)Nc3ccccc3C2(O)C(=O)N2CCN(c3ccccn3)CC2)cc1 (stereo not drawn) returned AF4-AF9 inh 0, EWS-Fli inh 26, PAX8 inh HTS 6, FN deposition inh -3, N-glyco inh 27* and Env fusion inh -44.
`CC(=O)Nc1ccc(NC2=C/C(=N/S(=O)(=O)c3cccs3)c3ccccc3C2=O)cc1` gave AF4-AF9 inh 5, EWS-Fli inh 18, PAX8 inh HTS 83*, N-glyco inh -17 and Env fusion inh -8.
COCCn1c(C)cc(C2=NNC(=Nc3ccccc3)SC2)c1C was read as N-glyco inh -11.
Screening Cc1ccc(S(=O)(=O)N(C)C[C@H]2OCCCC[C@H](C)Oc3ccc(NS(=O)(=O)c4c(C)noc4C)cc3C(=O)N([C@@H](C)CO)C[C@H]2C)cc1 returned AF4-AF9 inh 1, EWS-Fli inh 6, PAX8 inh HTS 39, FN deposition inh -8 and Env fusion inh -53[16.7 µM].
For C[C@@H]1CN([C@H](C)CO)C(=O)c2cccc(NC(=O)c3ccncc3)c2O[C@H]1CN(C)CC1CCCCC1 the results were AF4-AF9 inh 1, EWS-Fli inh -5, PAX8 inh HTS 0, FN deposition inh 1 and Env fusion inh 93*[16.7 µM].
CC=Cc1ccc2n(c1=O)C[C@@H]1[C@@H](CO)[C@H](C(=O)N3CCCCC3)N(CC3CC3)[C@H]21 (mixture of isomers) was read as AF4-AF9 inh -2 and EWS-Fli inh 3.
`Cc1noc(C)c1S(=O)(=O)N(C)C[C@H]1OCCCC[C@@H](C)Oc2ccc(NC(=O)Nc3ccc(F)cc3)cc2C(=O)N([C@@H](C)CO)C[C@H]1C` gave AF4-AF9 inh 0, EWS-Fli inh 0, PAX8 inh HTS 27, FN deposition inh 1 and Env fusion inh -84[16.7 µM].
C[C@@H]1CN([C@@H](C)CO)S(=O)(=O)c2ccc(-c3cccnc3)cc2O[C@@H]1CN(C)C(=O)NC1CCCC1 was read as AF4-AF9 inh 3, EWS-Fli inh -4, PAX8 inh HTS 9, FN deposition inh -3 and Env fusion inh 1[16.7 µM].
COc1ccc2c(c1)C(=O)N1[C@H]3c4cc(C)ccc4OC[C@@H]3[C@H](c3ccccc3)[C@]1(C)C(=O)N2 was read as AF4-AF9 inh -8, EWS-Fli inh 64*, PAX8 inh HTS 23, FN deposition inh 15, N-glyco inh 24 and Env fusion inh 20.
`C[C@@H]1CN([C@H](C)CO)S(=O)(=O)c2ccc(C#CC(C)(C)O)cc2O[C@@H]1CN(C)Cc1ccc(-c2ccccc2)cc1` gave AF4-AF9 inh 11, EWS-Fli inh 27, FN deposition inh -7 and Env fusion inh 38[16.7 µM].
Screening Cc1csc(NC(=O)CSc2nsc(SCC(=O)Nc3nc(C)cs3)c2C#N)n1 returned N-glyco inh -10 and Env fusion inh -216.
CCC(c1nnnn1Cc1ccco1)N(CCc1ccccc1)Cc1cc2cc(C)ccc2[nH]c1=O (stereo not drawn) was read as N-glyco inh -1.
`CC(CCc1ccco1)NC(=O)CCc1nnc2ccc(NCc3ccc(Cl)cc3)nn12` (stereo not drawn) gave AF4-AF9 inh 1, PAX8 inh HTS 8, FN deposition inh -16, N-glyco inh 17 and Env fusion inh -4.
Screening COc1cc(/C=C(\C#N)c2nc3ccccc3s2)ccc1OCC(=O)Nc1ccccc1 returned N-glyco inh 71*.
For O=C(NC1CCCCC1)C(c1ccc(C(F)(F)F)cc1)n1c(=O)c(-c2ccccc2)nc2ccccc21 (stereo not drawn) the results were AF4-AF9 inh 3, EWS-Fli inh 3, PAX8 inh HTS -5, FN deposition inh -9 and Env fusion inh -1.
C[C@H](CO)N1C[C@H](C)[C@H](CN(C)C(=O)CCCN(C)C)OCCCC[C@H](C)Oc2ccc(NC(=O)Nc3ccccc3)cc2C1=O was read as AF4-AF9 inh 5, EWS-Fli inh -8, PAX8 inh HTS -19, FN deposition inh 4 and Env fusion inh 4[16.7 µM].
`C(=N\N1CCN(c2ccccn2)CC1)/c1cccc2ccccc12` gave AF4-AF9 inh 27*, EWS-Fli inh -31, PAX8 inh HTS -30, FN deposition inh 2, N-glyco inh 0 and Env fusion inh 1.
COc1ccc2c3c(n(C)c2c1)[C@@H](CO)NCC31CN(Cc2ccc(-c3ccccn3)cc2)C1 was read as AF4-AF9 inh 45*, EWS-Fli inh 17, PAX8 inh HTS 6 and FN deposition inh 8.
Screening COc1ccc2c(c1)[C@H]1[C@H](CO2)[C@H](c2ccccc2)[C@]2(C)C(=O)Nc3ccc(Cl)cc3C(=O)N12 returned EWS-Fli inh -6, PAX8 inh HTS 21, FN deposition inh 6, N-glyco inh 40* and Env fusion inh 49.
For CC(=O)Nc1ccc(NC(=O)COC(=O)C2(c3ccc(Cl)cc3)CCCC2)cc1 the results were PAX8 inh HTS 11, FN deposition inh -2 and N-glyco inh -4.
